Laboratory results reported in ChEMBL document CHEMBL1152922, “7-O-methylkaempferol and -quercetin glycosides from the whole plant of Nervilia fordii” (J Nat Prod, 2009).
The source made the active and inactive calls. The rule behind the calls is not given here.

Key:
[1] = Cytotoxicity against african green monkey Vero cells after 3 days by MTT assay; type: cell-based; conditions: chlorocebus sabaeus, read-out: MNCC
Human alphaherpesvirus 1 [2] = test: Antiviral activity against HSV1 infected in african green monkey Vero cells assessed as total inhibitory concentration after 3 days by plaque reduction assay; type: functional
Summary of the method: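 Vero cells seeded in 24-well plates and grown 24 h, then infected with 30 PFU HSV-1 in the presence of a range of sample concentrations. Samples were diluted in DMEM with 2% FBS at pH 7.2, and medium alone served as control. Wells were overlaid with 1% methylcellulose medium and incubated 3 days, then formalin-fixed and crystal violet-stained. Plaques were counted, and the 100%-inhibitory concentration was read from plots.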

Human alphaherpesvirus 1 [3] = test: Antiviral activity against HSV1 infected in african green monkey Vero cells assessed as inhibition of virus-induced cytopathic effect after 3 days; conditions: Human alphaherpesvirus 1, Vero, 72 h

Compound | MNTC at 72 h [1] [µM] | Activity (Human alphaherpesvirus 1 [2]) | IC50 (Human alphaherpesvirus 1 [3]) [µM]
O=c1cc(-c2ccc(O)cc2)oc2c([C@@H]3O[C@H](CO)[C@@H](O)[C@H](O)[C@H]3O)c(O)c([C@@H]3O[C@H](CO)[C@@H](O)[C@H](O)[C@H]3O)c(O)c12 | 170 | inactive | –
COc1cc(O)c2c(=O)c(O[C@@H]3O[C@H](CO)[C@@H](O)[C@H](O)[C@H]3O)c(-c3ccc(O)c(OC)c3)oc2c1 | 200 | inactive | –
Nc1nc2c(ncn2COCCO)c(=O)[nH]1 [ACYCLOVIR] | 1110 | – | 4.3
COc1cc(O)c2c(=O)c(O[C@@H]3O[C@H](CO)[C@@H](O)[C@H](O)[C@H]3O)c(-c3ccc(O[C@@H]4O[C@H](CO)[C@@H](O)[C@H](O)[C@H]4O)cc3)oc2c1 [COMPLANATUSIDE] | 320 | inactive | –
O=c1ccc2cc(O)c(O)cc2o1 [ESCULETIN] | 140 | 0.14 mM | –
COc1cc(O)c2c(=O)c(O[C@@H]3O[C@H](CO)[C@@H](O[C@@H]4OC[C@@H](O)[C@H](O)[C@H]4O)[C@H](O)[C@H]3O)c(-c3ccc(O)cc3)oc2c1 [NERVILIFORDIN A] | 170 | inactive | –
COc1cc(O)c2c(=O)c(O[C@@H]3O[C@H](CO)[C@@H](O[C@@H]4O[C@H](CO)[C@@H](O)[C@H](O)[C@H]4O)[C@H](O)[C@H]3O)c(-c3ccc(O)cc3)oc2c1 [NERVILIFORDIN B] | 160 | inactive | –
COc1cc(O)c2c(=O)c(O[C@@H]3O[C@H](CO)[C@@H](O[C@@H]4O[C@H](CO)[C@@H](O)[C@H](O)[C@H]4O)[C@H](O)[C@H]3O)c(-c3ccc(O)c(O)c3)oc2c1 [NERVILIFORDIN C] | 160 | inactive | –
COc1cc(O)c2c(=O)c(O)c(-c3ccc(O)c(OC)c3)oc2c1 [RHAMNAZIN] | 40 | inactive | –
COc1cc(O)c2c(=O)c(O)c(-c3ccc(O)c(O)c3)oc2c1 [RHAMNETIN] | 80 | inactive | –
COc1cc(O)c2c(=O)c(O)c(-c3ccc(O)cc3)oc2c1 [RHAMNOCITRIN] | 80 | inactive | –
